In ChEMBL document CHEMBL3593245 (J Med Chem, 2015):
≈ marks a conversion by molar mass, not a printed value.

Legend:
[1] = biological target: T1, Rap guanine nucleotide exchange factor 4 (Mus musculus) (UniProt Q9EQZ6); assay: Ratio of cAMP IC50 to compound IC50 for displacement of 8-NBD-cAMP from mouse recombinant EPAC2 by fluorescence assay
T1 sequence (whole entry): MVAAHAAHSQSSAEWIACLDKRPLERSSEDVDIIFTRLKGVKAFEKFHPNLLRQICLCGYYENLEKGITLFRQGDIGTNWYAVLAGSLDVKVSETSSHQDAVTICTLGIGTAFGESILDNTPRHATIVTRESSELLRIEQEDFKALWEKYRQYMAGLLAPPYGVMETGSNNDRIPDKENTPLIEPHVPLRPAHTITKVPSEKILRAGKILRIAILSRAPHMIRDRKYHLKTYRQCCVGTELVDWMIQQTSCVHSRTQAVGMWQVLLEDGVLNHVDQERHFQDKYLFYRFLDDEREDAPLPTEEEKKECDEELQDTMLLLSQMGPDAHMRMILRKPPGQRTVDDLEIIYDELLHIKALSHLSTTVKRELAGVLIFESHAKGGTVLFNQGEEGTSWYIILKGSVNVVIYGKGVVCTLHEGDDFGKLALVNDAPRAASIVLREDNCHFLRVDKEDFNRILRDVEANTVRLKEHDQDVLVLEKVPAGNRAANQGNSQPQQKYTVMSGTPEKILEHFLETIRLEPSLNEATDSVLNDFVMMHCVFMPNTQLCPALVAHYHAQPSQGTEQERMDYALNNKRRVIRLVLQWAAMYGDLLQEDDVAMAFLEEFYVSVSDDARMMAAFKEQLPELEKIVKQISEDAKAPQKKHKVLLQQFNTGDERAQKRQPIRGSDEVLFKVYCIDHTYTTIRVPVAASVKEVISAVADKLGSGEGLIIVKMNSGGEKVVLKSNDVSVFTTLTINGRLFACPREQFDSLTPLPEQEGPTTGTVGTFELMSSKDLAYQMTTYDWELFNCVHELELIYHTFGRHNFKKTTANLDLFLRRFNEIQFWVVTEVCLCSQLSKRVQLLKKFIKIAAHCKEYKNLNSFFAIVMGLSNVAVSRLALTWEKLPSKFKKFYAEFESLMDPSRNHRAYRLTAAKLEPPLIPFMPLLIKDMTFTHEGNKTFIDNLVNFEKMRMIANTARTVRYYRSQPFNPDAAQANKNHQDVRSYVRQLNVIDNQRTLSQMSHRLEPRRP

[2] = biological target: T2, Rap guanine nucleotide exchange factor 4 (Mus musculus, UniProt Q9EQZ6); assay: Displacement of 8-NBD-cAMP from mouse recombinant EPAC2 by fluorescence assay
T2 sequence (Q9EQZ6 whole entry): T1 sequence (whole entry)

[3] = biological target: T3, Rap guanine nucleotide exchange factor 3 (Homo sapiens, UniProt O95398); assay: Antagonist activity at human recombinant EPAC1 assessed as inhibition of Rap1b-bGDP exchange activity
T3 sequence (O95398 whole entry): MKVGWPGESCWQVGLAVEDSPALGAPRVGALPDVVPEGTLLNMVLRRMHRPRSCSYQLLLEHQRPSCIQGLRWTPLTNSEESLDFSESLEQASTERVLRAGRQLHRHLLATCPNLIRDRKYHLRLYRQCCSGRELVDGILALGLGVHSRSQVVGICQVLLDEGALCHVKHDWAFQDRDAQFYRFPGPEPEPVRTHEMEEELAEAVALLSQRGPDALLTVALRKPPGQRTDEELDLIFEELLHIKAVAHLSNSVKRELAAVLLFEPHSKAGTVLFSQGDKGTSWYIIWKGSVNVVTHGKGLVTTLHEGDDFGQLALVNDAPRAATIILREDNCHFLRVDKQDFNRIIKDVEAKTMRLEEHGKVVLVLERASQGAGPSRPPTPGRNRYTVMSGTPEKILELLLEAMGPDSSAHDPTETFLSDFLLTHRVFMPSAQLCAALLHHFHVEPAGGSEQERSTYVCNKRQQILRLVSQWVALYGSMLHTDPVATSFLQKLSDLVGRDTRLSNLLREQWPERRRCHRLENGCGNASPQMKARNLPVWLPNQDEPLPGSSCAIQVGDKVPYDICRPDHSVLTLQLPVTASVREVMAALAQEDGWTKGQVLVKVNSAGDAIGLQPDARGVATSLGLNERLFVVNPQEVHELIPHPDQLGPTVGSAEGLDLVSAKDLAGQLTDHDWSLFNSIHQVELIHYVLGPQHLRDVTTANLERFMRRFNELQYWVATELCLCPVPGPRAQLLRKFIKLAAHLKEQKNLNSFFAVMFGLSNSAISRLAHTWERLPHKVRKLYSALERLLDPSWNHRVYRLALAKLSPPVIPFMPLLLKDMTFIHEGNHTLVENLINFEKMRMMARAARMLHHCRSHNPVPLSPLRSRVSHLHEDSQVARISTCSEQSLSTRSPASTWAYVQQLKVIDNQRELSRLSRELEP

[4] = […] solubility of the compound in water after 24 hrs by HPLC analysis; type: physicochemical; settings: for solubility: buffer, 24 h
[5] = […] solubility of the compound in ethanol after 24 hrs by HPLC analysis; type: physicochemical
Summary of the method: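 10–15 mg of solid added to 0.1–0.6 mL ethanol, shaken 24 h at 25 °C, then centrifuged and filtered. Supernatant (5 μL) injected on C18 reverse-phase HPLC with UV detection at 270 and 254 nm. Quantified by one-point calibration against standards of known concentration.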

[6] = biological target: T3, Rap guanine nucleotide exchange factor 3; assay: Antagonist activity at EPAC1 (unknown origin) assessed as cAMP-induced guanine nucleotide exchange factor activity

SMILES	Ratio IC50 [1]	IC50 [2]	IC50 ([2]; read-out: IC50)	IC50 [3]	also measured
CC(C)(C)c1cc(C(=O)/C(C#N)=N/Nc2ccccc2Cl)no1	1.1	–	–	–	–
CC(C)(C)c1cc(-c2n[nH]c(N)c2/N=N/c2cccc(Cl)c2)no1	–	Not Active	–	–	–
CC(C)(C)c1cc(C(=O)/C(C#N)=N/Nc2cccc(Cl)c2Cl)no1	0.9	–	–	–	–
CC(C)(C)c1cc(C(=O)/C(C#N)=N/Nc2ccc(Cl)c(Cl)c2)no1	10.7	–	–	–	–
CC(C)(C)c1cc(C(=O)/C(C#N)=N/Nc2cc(F)cc(F)c2)no1	6	–	5.3 µM	–	–
N#C/C(=N\Nc1cc(Cl)cc(Cl)c1)C(=O)c1cc(C2CCCCC2)on1	–	–	–	2.6 µM	–
CC(C)(C)c1cc(C(=O)/C(C#N)=N/Nc2ccc(Cl)c(C(F)(F)F)c2)no1	–	–	–	9.7 µM	–
CC(C)(C)c1cc(C(=O)/C(C#N)=N/Nc2cccc(CO)c2)no1	–	Not Active	–	–	–
CC(C)(C)c1cc(C(=O)/C(C#N)=N/Nc2cc(Cl)ccc2Cl)no1	4.4	–	–	–	–
Cc1cc(C(=O)/C(C#N)=N/Nc2cccc(Cl)c2)no1	–	Not Active	–	–	–
N#C/C(=N\Nc1cccc(Cl)c1)C(=O)c1cc(C2CCCCC2)on1	2.8	–	11.3 µM	–	–
CC(C)(C)c1cc(NC(=O)/C(C#N)=N/Nc2cccc(Cl)c2)no1	–	Not Active	–	–	–
CC(C)(C)c1cc(C(=O)/C(C#N)=N/Nc2cccc(C#N)c2)no1	–	–	67.8 µM	–	–
CC(C)(C)c1cc(C(=O)/C(C#N)=N/Nc2cc(F)c(F)c(F)c2)no1	–	–	–	8.9 µM	solubility [4]: 0.216 mM (≈ 75.7 µg/mL); solubility at 24 h [5]: 81.6 mM (≈ 28600 µg/mL)
CC(C)(C)c1cc(C(=O)/C(C#N)=N/Nc2cc(Cl)cc(Cl)c2)no1	16.8	–	–	–	–
Cc1cc(NC(=O)/C(C#N)=N/Nc2cccc(Cl)c2)no1	–	Not Active	–	–	–
CC(C)(C)c1cc(C(=O)/C(C#N)=N/Nc2cc(F)cc(Cl)c2)no1	12.8	–	2.5 µM	11.6 µM	–
CC(C)(C)c1cc(C(=O)/C(C#N)=N/Nc2cc(Cl)c(Cl)c(Cl)c2)no1	–	–	0.9 µM	2.4 µM	solubility [4]: 0.0318 mM (≈ 12.7 µg/mL); solubility at 24 h [5]: 10.9 mM (≈ 4360 µg/mL)
CC(C)(C)c1cc(NC(=O)Nc2cccc(Cl)c2)no1	–	Not Active	–	–	–
CC(=O)c1cccc(N/N=C(\C#N)C(=O)c2cc(C(C)(C)C)on2)c1	–	Not Active	–	–	–

SMILES	Ratio IC50 [1]	IC50 [2]	IC50 ([2]; read-out: IC50)	IC50 [3]	also measured
CC(C)(C)c1cc(C(=O)N/N=C/c2cccc(Cl)c2)no1	–	Not Active	–	–	–
CC(C)(C)c1cc(C(=O)/C(C#N)=N/Nc2cc(C(F)(F)F)cc(C(F)(F)F)c2)no1	–	–	6.4 µM	5.7 µM	solubility [4]: 0.968 mM (≈ 418 µg/mL); solubility at 24 h [5]: > 347 mM
N#C/C(=N\Nc1cccc(Cl)c1)C(=O)c1cc(C2CC2)on1	–	–	60 µM	–	–
CC(C)(C)c1cc(C(=O)/C(C#N)=N/Nc2cccc([N+](=O)[O-])c2)no1	1	–	31.3 µM	–	–
CC(C)(C)c1cc(C(=O)/C(C#N)=N/Nc2cccc(Cl)c2)no1	–	–	–	10.8 µM	IC50 [6]: 10.8 µM; solubility at 24 h ([4]; water): 0.018 mM (≈ 5.95 µg/mL); solubility at 24 h [5]: 45.3 mM (≈ 15000 µg/mL)
N#C/C(=N\Nc1cc(Cl)c(Cl)c(Cl)c1)C(=O)c1cc(C2CC2)on1	–	–	–	4.1 µM	–
CC(C)(C)c1cc(C(=O)/C(C#N)=N/Nc2cc(Cl)cc(C(F)(F)F)c2)no1	–	–	1.6 µM	5.7 µM	solubility at 24 h [5]: 36.6 mM (≈ 14600 µg/mL)
CC(C)(C)c1cc(C(=O)/C(C#N)=N/Nc2ccc(C(F)(F)F)c(Cl)c2)no1	–	–	–	4.3 µM	–
CCOC(=O)c1cccc(N/N=C(\C#N)C(=O)c2cc(C(C)(C)C)on2)c1	–	–	71.4 µM	–	–
CC(C)(C)c1cc(C(=O)/C(C#N)=N/Nc2ccc(Cl)c(F)c2)no1	7.4	–	4.3 µM	–	–
CC(C)(C)c1cc(C(=O)Nc2cccc(Cl)c2)no1	–	Not Active	–	–	–
CC(C)(C)c1cc(C(=O)/C(C#N)=N/Nc2ccc(Cl)cc2)no1	1.2	–	–	–	–
COc1cccc(N/N=C(\C#N)C(=O)c2cc(C(C)(C)C)on2)c1	–	Not Active	–	–	–
CC(C)(C)c1cc(NC(=O)c2cccc(Cl)c2)no1	–	Not Active	–	–	–
N#C/C(=N\Nc1cccc(Cl)c1)C(=O)c1cc(-c2ccccc2)on1	–	Not Active	–	–	–
N#C/C(=N\Nc1cc(Cl)c(Cl)c(Cl)c1)C(=O)c1cc(-c2ccccc2)on1	–	Not Active	–	–	–
CC(C)(C)c1cc(C(=O)/C(C#N)=N/Nc2ccccc2)no1	0.5	–	–	–	–
CC(C)(C)c1cc(C(=O)/C(C#N)=N/Nc2ccc(F)c(Cl)c2)no1	11.9	–	2.7 µM	7.8 µM	solubility [4]: 0.2368 mM (≈ 82.6 µg/mL); solubility at 24 h [5]: 23.5 mM (≈ 8200 µg/mL)
N#C/C(=N\Nc1cc(Cl)c(Cl)c(Cl)c1)C(=O)c1cc(C2CCCCC2)on1	–	–	–	4 µM	solubility [4]: 0.0237 mM (≈ 10.1 µg/mL); solubility at 24 h [5]: 8.5 mM (≈ 3620 µg/mL)
